In the library only some 1.8% were active in any assay of this set; here they are far more common.
DDE Tn6 FP inh – inhibitors of Tn6 peptide binding to fibrin DD(E), primary screen, biochemical, fluorescence polarization, human fibrin, Tn6 probe | inhibition, % at 8.3 µM | AID 720509, 2013 | Fibrinogen beta chain (Homo sapiens), P02675 | 0.21% of 370,000 active | Fibrin DD(E) TRITC-Tn6 fluorescence polarization displacement;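 active = inhibition above a per-campaign cutoff: mean of compounds within control limits plus 3 SD, cut at about 15% in these data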;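 note: 0% = median of all compound wells on the plate and 100% = blocking peptide control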
Target sequence (P02675 whole entry, looked up): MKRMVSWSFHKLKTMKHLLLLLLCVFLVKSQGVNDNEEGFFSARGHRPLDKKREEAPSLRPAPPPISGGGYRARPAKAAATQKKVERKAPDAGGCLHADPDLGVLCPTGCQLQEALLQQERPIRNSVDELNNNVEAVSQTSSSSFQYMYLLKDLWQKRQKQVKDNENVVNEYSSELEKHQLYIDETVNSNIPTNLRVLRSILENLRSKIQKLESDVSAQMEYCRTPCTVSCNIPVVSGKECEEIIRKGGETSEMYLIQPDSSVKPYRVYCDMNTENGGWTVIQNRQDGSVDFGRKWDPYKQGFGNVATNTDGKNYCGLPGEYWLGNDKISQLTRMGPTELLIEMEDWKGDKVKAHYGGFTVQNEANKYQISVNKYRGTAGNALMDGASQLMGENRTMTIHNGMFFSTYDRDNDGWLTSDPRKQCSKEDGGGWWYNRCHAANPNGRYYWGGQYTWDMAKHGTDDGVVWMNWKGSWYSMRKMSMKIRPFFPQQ
CAL PDZ FP-1 – CAL PDZ peptide-binding inhibitors, primary screen, biochemical, fluorescence polarization, Cer-tagged CAL PDZ, HTS | Golgi-associated PDZ and coiled-coil motif-containing protein (Homo sapiens), Q9HD26 | purified CAL PDZ, TMR-peptide fluorescence polarization, 1 h | inhibition, % at 20 µM | 0.02% of 330,000 active;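 active = highest replicate inhibition of at least 40%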;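 note: plate controls were DMSO neutral control wells for no effect and unlabeled competitor peptide control wells for full effect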
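Test system: tagged CAL PDZ domain / Buffer or medium: sodium phosphate/NaCl buffer pH 7.4 with TCEP, IgG, Thesit / Reagent: TMR-labelled reporter peptide T*-PRC34 bound in PDZ groove / Compound dosing: single point, 20 µM / Schedule: 1 h incubation at room temperature before polarization reading / Technique: fluorescence polarization (mP) / Benchmarks: unlabelled peptide, DMSO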
Tn7 DDE FP – inhibitors of Tn7 peptide binding to fibrin DD(E), primary screen, biochemical, fluorescence polarization, human fibrin, Tn7 probe. Fibrinogen beta chain (Homo sapiens), P02675. FP displacement of FITC-Tn7 peptide from fibrin DD(E); 0% = median of compound wells per plate. inhibition, % at 8.3 µM. 0.13% of 370,000 active. AID 720508, 2013;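 active = inhibition above the mean of compounds falling within the control limits plus 3 SD of them, cut at about 14% in these data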;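 note: 0% = plate median of compound wells and 100% = 10 µM Aha-Tn7 peptide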
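system = human fibrin DD(E) protein | quantity = DD(E) 2 µM final | medium = Tris/NaCl/CaCl2 buffer, pH 7.8 | also added = labelled Tn7 tracer, 0.1 µM | compound dosing = single point at 8.3 µM | timing = compound with protein 10 min, then 3 h after probe, room temperature | signal = FP measurement | benchmarks = Aha-Tn7 high control | repeats = one replicate per compound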
ARNT TACC3 PPI – disruptors of ARNT/TACC3 protein interaction, primary screen, biochemical, AlphaScreen, single concentration; Transforming acidic coiled-coil-containing protein 3 (Homo sapiens), Q9Y6A5; AlphaScreen His-ARNT PAS-B/GST-TACC3 binding, luminescence; TACC3 fragment carries E629A point mutation; inhibition, % at 9.99 µM; 0.66% of 390,000 active; AID 623870, 2012;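 active = mean inhibition of replicates at least 50% and at least half of replicates each reaching 50%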;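 note: 0% = complete ARNT plus TACC3 wells and 100% = ARNT alone without TACC3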
GRK2 inh – compounds blocking aptamer binding on GRK2 – biochemical, human GRK2, bead flow cytometry, HTS, primary screen; Beta-adrenergic receptor kinase 1 (Homo sapiens), P25098; inhibition of aptamer binding, % at 10 µM; 0.59% of 330,000 active; FAM-aptamer displacement from GRK2; AID 488847, 2010;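 active = inhibition of aptamer binding above 40%, roughly 3 SD of noise, on plates passing a quality check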;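 note: median bead fluorescence of bound FAM aptamer so fluorescent compounds give negative values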
CAL PDZ FP-2 – untagged CAL PDZ binding inhibitors, primary screen, biochemical, fluorescence polarization, HTS. purified CAL PDZ, TMR-peptide fluorescence polarization, 1 h. Golgi-associated PDZ and coiled-coil motif-containing protein (Homo sapiens), Q9HD26. inhibition, % at 24.9 µM. 0.92% of 300,000 active;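 active = mean inhibition of at least 30% with at least half of replicates also reaching 30%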;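 note: 0% = DMSO neutral control and 100% = excess unlabeled competitor peptide PRC23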
The depositor's hits bear a star; · = no result given.

SMILES	DDE Tn6 FP inh	CAL PDZ FP-1	Tn7 DDE FP	ARNT TACC3 PPI	GRK2 inh	CAL PDZ FP-2
CC(C)(Oc1ccc(Cl)cc1)C(=O)NCc1ccc(S(N)(=O)=O)cc1	3.8	-0.3	0.0	-3.7	22.0	77.3*
Cc1ccsc1C(=O)N/N=C/C=C/c1ccccc1[N+](=O)[O-]	-2.6	-1.4	-2.8	4.0	0.0	79.3*
Cc1ccc(S(=O)(=O)Nc2c3ccccc3nc(=O)n2-c2ccccc2)cc1	-5.9	-1.3	-1.1	-2.8	1.0	-3.2
CN(C)CCCn1c2c(c(SCC(=O)Nc3cccc4ccccc34)nc1=O)CCCC2	0.0	-3.0	4.4	·	0.0	48.8*
COc1ccc(S(=O)(=O)N/N=C(/C)c2cccc(NC(=O)c3ccccc3Cl)c2)cc1	-2.4	-1.2	7.3	-1.7	0.0	43.0*
O=C(C[C@@H]1CC[C@H]2[C@@H](COC[C@H](O)CN2C(=O)Nc2ccc(Cl)c(Cl)c2)O1)NCc1ccc(Cl)c(Cl)c1	·	·	·	-4.7	·	·
COc1ccccc1OCCNC(=O)c1ccc(C(C)(C)C)cc1	-10.1	-0.8	-1.8	-7.2	2.0	-1.6
O=C(c1ccco1)N1CCN(Cc2cc(=O)oc3cc(O)ccc23)CC1	-0.3	-0.7	-2.3	-3.5	3.0	48.2*
CC(C)NC(=O)CSc1nnc(CNC(=O)OC(C)(C)C)n1C	5.7	0.4	5.4	-5.1	0.0	84.0*
C[C@@H]1CN([C@@H](C)CO)C(=O)c2ccccc2-c2ccccc2CO[C@H]1CN(C)C(=O)NC1CCCCC1	·	·	·	-9.1	·	·
Cn1cc(/C=C2\SC(=O)NC2=S)c2ccccc21	-1.0	1.7	15.9*	-4.1	2.0	-6.0
Cc1ccc(S(=O)(=O)Nc2ccc3c(c2)C(=O)N([C@@H](C)CO)C[C@H](C)[C@@H](CN(C)Cc2ccccc2)O3)cc1	·	·	·	-8.5	·	·
CCc1ccc(CN(C)C(=O)C2CCC(=O)N(CCc3ccc(OC)cc3)C2)nc1 (stereo not given)	2.9	-2.0	1.4	6.4	5.0	-1.5
CCC(c1nnc(SCC(=O)NC23CC4CC(CC(C4)C2)C3)o1)N(C)C (stereo not given)	6.8	·	11.0	-1.9	0.0	0.9
CCCNC(=O)N(C)C[C@@H]1Oc2ncc(C#CC3CCCCC3)cc2C(=O)N([C@H](C)CO)C[C@@H]1C	·	·	·	6.4	·	·
CCN1CCN(Cc2ccc(NC(=O)c3ccc(C)c(NC(=O)c4c[nH]c5cc(C(F)(F)F)ccc5c4=O)c3)cc2C(F)(F)F)CC1	12.2	-2.7	5.9	-7.4	·	-1.4
COc1ccc(NC(C)=O)cc1NC(C)c1nc2sc(C)c(C)c2c(=O)[nH]1 (stereo not given)	-8.9	-1.8	-7.3	3.4	2.0	59.1*
CCN1CCN(C(=O)c2cc(=O)c3cc(C)ccc3o2)CC1	-1.0	-0.8	-1.5	·	0.0	44.2*
CCOC(=O)[C@]12CCCCC/C=C\1N(CCc1ccc(Cl)cc1)C(=O)[C@H]2CC(=O)NCCCCc1ccccc1	-8.0	·	-0.1	·	·	·
CCOc1c(Cl)cc(CNCc2ccccn2)cc1OC	-4.8	-3.5	-0.4	48.7*	0.0	-2.7
O=S(=O)(Nc1cccc(-n2cnnn2)c1)c1ccc(F)cc1	-5.6	-2.0	-4.5	5.2	·	-1.1
CC(=O)Nc1cc(Cl)c(N=Cc2ccc(O)cc2O)cc1Cl	16.8*	-1.3	-6.1	·	0.0	-0.4
Cc1ccc(NC(=S)N(CCN2CCOCC2)Cc2cc3cc4c(cc3[nH]c2=O)OCO4)cc1	-3.6	-0.7	1.1	-1.1	2.0	51.9*
OCC1(CCOc2ccccc2)CCN(Cc2cccn2-c2ncccn2)CC1	1.8	-0.6	-1.0	2.3	0.0	55.8*
COc1ccccc1-c1nnc(NC(=O)c2ccc(S(=O)(=O)N(C)C)cc2)o1	0.6	-3.3	2.3	56.8*	1.0	3.4
SMILES	DDE Tn6 FP inh	CAL PDZ FP-1	Tn7 DDE FP	ARNT TACC3 PPI	GRK2 inh	CAL PDZ FP-2
CC(C)CSc1nnc(N)s1	8.6	-0.6	-0.8	-5.7	1.0	57.5*
Cc1cccc(CCNS(=O)(=O)c2ccc3c(c2)CCN3C(=O)CCC(=O)O)c1	·	-1.6	·	28.3	2.0	2.2
Cc1noc(C)c1NC(=O)N(C)C[C@@H]1OCCCC[C@@H](C)Oc2ccc(NC(=O)Nc3ccc(F)cc3)cc2C(=O)N([C@@H](C)CO)C[C@H]1C	·	·	·	-4.1	·	·
CC(C)OC(=O)c1cc(C(=O)c2cc(F)ccc2O)coc1=N	-0.1	-2.6	1.3	·	0.0	-6.1
CC(C)=C(NC(=O)c1ccccc1)C(=O)NCCc1nc2ccccc2[nH]1	-2.7	-0.3	2.5	1.3	0.0	37.6*
O=C1C=C(N2CCOCC2)c2ccccc2C1=O	5.2	0.6	5.2	·	6.0	0.6
C#CCOCCOCCOCCNc1nc(N2CCN(C(=O)CCCCCCCCCCNC(=O)[C@H]([C@@H](C)CC)n3cc(CCCCCN)nn3)CC2)nc(N2CCN(C(=O)CCCCCCCCCCNC(=O)[C@H](CCCCN)n3cc(CCCC(=O)O)nn3)CC2)n1	·	-1.0	·	0.3	0.0	-3.3
C[C@]12c3[nH]c4ccccc4c3CCN1C(=O)C(CC(=O)NCCc1ccccn1)C[C@@H]2C(=O)N1CCOCC1 (stereo not given in full)	8.5	-0.3	-6.7	-4.6	81.0*	-3.7
Cc1ccc(NC(=O)C(SCC(=O)O)c2ccccc2)cc1C (stereo not given)	5.5	-0.5	0.3	-0.1	2.0	69.3*
Cc1[nH]c2ccccc2c1/C=N/Nc1nc2ccccc2[nH]1	-11.7	0.1	-2.5	45.4*	0.0	·
CCN(CC)C(=O)[C@H]1C[C@H](CC(=O)NC(C)(C)C)C(=O)N2CCc3c([nH]c4cc(-c5ccco5)ccc34)[C@]12C	4.3	-1.4	-8.6	3.5	44.0*	-1.2
CCOc1cccc(CNc2ccc(O)cc2)c1OCc1ccc(Cl)cc1Cl	27.9*	1.3	0.2	25.0	2.0	5.9
O=C(CCCN1C(=O)/C(=C\c2ccccc2)SC1=S)Nc1ccc(O)cc1C(=O)O	2.0	-0.5	4.5	4.8	0.0	77.0*
CC(C)(C)c1cc(C(=O)NNC(=O)c2ccc(Cl)cc2)no1	0.4	-2.0	4.8	-3.6	·	18.7
C[C@@H]1CN([C@H](C)CO)C(=O)Cc2cc(NC(=O)CCC(F)(F)F)ccc2O[C@@H]1CN(C)Cc1ccc(Oc2ccccc2)cc1	·	·	·	-3.8	·	·
COc1ccc(/C=C/C(=O)NC(=S)NNC(=O)c2cccnc2)cc1	4.8	-1.6	5.2	·	5.0	0.3
COc1ccc(NC(=O)[C@@H]2CCCN2C(=O)c2cccs2)cc1S(=O)(=O)N1CCCCC1	-2.1	0.3	11.6	-8.0	5.0	-3.8
COc1ccc(C(N)c2nccc3cc(OC)c(OC)cc23)cc1OC (stereo not given)	·	-0.6	·	71.7*	0.0	1.6
Cc1cccc(S(=O)(=O)N2C[C@H]3[C@@H](c4ccccc42)[C@@H](CO)N3Cc2cccnc2)c1	·	·	·	-3.6	·	·

Screening data (PubChem BioAssay)
